How the values were obtained:
[1] = biological target: Serine/threonine-protein kinase Sgk2 (Homo sapiens, UniProt Q9HBY8); test: Inhibition of SGK2 (unknown origin)
[2] = biological target: Fibroblast growth factor receptor 1 (Homo sapiens, UniProt P11362); test: Inhibition of FGFR1 (unknown origin)
[3] = biological target: Protein kinase C delta type (Homo sapiens, UniProt Q05655); test: Inhibition of PRKCD (unknown origin)
[4] = Effect on Siglech gene expression in 5XFAD mouse cortex at 1200 ppm administered as rodent chow starting from 1.5 months and measured after 7 months by RNA-Seq analysis (reference value: 5.048 to 7.930 RPKM); format: functional; conditions: route po, time 5.5 months, 4015 h
[5] = Effect on Cst7 gene expression in wild type mouse cortex at 1200 ppm administered as rodent chow starting from 1.5 months and measured after 7 months by RNA-Seq analysis (reference value: 0.102 to 0.891 RPKM); format: functional; conditions: route po, time 5.5 months, 4015 h
[6] = Effect on Csf1r RPKM gene expression in 5XFAD mouse hippocampus at 1200 ppm administered as rodent chow starting from 1.5 months and measured after 7 months by RNA-Seq analysis (reference value: 33.840 to 41.629 RPKM); format: functional; conditions: route po, time 5.5 months, 4015 h
AMPK alpha2/beta1/gamma1 = AMPK alpha2/beta1/gamma1 (Homo sapiens, UniProt P54619+P54646+Q9Y478); test: Inhibition of AMPK_A2/B1/G1 (unknown origin); format: protein-complex assay
[7] = Effect on Dynll1 gene expression in wildtype mouse hippocampus assessed as percent change in Reads Per kilo base per Million mapped reads at 1200 ppm administered as rodent chow starting from 1.5 months and measured after 7 months by RNA-Seq analysis (reference value: 83.247 to 113.338 %); format: functional; conditions: route po, time 5.5 months, 4015 h
[8] = biological target: Protein kinase C epsilon type (Homo sapiens, UniProt Q02156); test: Inhibition of PRKCE (unknown origin)
Protein kinase C epsilon type, sequence (Q02156 whole entry): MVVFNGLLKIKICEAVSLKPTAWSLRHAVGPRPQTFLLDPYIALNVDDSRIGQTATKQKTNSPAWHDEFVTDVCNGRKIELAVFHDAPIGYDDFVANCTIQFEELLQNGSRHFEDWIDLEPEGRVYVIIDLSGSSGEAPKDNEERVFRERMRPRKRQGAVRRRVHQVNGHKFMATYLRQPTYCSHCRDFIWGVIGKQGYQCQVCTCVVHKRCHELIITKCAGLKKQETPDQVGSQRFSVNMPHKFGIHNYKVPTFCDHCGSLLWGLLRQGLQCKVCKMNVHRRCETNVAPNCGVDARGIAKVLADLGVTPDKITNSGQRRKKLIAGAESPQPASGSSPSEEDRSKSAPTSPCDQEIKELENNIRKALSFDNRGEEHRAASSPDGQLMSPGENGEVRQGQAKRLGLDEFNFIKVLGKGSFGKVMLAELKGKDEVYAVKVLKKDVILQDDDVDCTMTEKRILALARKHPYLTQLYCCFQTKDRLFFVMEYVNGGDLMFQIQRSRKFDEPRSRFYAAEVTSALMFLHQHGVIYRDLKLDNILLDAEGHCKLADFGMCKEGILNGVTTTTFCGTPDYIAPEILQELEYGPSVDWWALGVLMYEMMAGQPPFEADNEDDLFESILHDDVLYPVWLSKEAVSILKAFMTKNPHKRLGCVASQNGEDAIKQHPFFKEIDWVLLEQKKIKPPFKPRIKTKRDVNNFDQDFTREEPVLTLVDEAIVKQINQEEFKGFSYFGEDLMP

[9] = biological target: Calcium/calmodulin-dependent protein kinase type II subunit beta (Homo sapiens, UniProt Q13554); test: Inhibition of CAMK2B (unknown origin)
Calcium/calmodulin-dependent protein kinase type II subunit beta, sequence (Q13554 whole entry): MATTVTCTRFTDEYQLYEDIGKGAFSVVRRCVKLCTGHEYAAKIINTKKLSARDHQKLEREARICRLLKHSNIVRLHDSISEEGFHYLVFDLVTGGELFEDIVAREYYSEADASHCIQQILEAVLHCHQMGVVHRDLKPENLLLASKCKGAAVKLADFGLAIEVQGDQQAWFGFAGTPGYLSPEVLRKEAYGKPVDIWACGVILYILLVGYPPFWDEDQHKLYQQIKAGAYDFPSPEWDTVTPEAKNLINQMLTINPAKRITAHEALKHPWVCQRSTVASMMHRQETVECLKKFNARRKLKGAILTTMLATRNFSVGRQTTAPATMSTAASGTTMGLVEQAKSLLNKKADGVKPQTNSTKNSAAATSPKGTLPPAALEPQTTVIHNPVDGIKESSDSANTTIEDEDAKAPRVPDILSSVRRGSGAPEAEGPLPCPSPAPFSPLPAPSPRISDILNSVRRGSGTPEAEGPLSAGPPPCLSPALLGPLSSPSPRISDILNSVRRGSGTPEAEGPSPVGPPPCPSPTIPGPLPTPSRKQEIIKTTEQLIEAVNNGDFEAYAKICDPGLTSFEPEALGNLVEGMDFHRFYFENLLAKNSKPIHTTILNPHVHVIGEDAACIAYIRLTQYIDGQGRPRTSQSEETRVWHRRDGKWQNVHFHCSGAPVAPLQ

[10] = biological target: T1, Macrophage colony-stimulating factor 1 receptor (Mus musculus) (UniProt P09581); test: In vivo inhibition of CSF1R in wildtype mouse assessed as iron reactivity by measuring hemosiderin intensity of prussian blue staining in thalamus at 1200 ppm administered as rodent chow starting from 1.5 months and measured after 4 months by confocal microscopic analysis (reference value: 0.1 to 2.451 a.u.); format: functional; conditions: route po, time 2.5 months
T1 sequence (whole entry): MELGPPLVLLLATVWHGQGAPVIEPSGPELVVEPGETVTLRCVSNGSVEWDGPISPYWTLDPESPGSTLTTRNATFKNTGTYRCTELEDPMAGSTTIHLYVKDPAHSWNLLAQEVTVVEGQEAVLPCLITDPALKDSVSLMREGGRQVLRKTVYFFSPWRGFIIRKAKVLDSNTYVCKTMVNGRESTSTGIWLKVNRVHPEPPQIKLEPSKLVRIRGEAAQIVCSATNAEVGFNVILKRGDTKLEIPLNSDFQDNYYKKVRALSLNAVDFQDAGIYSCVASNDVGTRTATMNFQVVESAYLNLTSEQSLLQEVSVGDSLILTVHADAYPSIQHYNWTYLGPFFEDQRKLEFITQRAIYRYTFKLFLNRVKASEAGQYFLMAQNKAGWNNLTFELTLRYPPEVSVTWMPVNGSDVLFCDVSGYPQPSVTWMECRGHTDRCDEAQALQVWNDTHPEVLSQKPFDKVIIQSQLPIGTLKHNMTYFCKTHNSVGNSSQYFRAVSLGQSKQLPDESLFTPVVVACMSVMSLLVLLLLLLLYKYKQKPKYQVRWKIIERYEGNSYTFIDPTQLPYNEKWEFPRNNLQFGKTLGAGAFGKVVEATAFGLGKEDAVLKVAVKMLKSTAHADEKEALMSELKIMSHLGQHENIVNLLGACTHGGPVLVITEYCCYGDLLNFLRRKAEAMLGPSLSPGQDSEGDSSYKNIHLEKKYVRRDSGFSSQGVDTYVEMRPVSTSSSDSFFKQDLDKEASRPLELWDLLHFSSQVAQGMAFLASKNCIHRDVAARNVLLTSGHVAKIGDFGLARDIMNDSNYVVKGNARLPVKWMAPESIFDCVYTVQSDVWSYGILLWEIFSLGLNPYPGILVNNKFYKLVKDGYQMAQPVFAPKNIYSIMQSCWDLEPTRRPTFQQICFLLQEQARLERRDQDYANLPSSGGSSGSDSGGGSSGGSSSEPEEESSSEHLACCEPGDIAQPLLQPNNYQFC
In short: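 Wild-type or 5xFAD mice fed PLX5622 (1200 ppm) in AIN-76A chow from 1.5 months of age, examined in 4- and 7-month-old cohorts. Brain sections stained with a Prussian blue kit per kit instructions to detect iron deposits (microbleeds).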

[11] = Prevention of Pcdhac1 gene downregulation in 5XFAD mouse hippocampus assessed as percent change in Reads Per kilo base per Million mapped reads at 1200 ppm administered as rodent chow starting from 1.5 months and measured after 7 months by RNA-Seq analysis (reference value: 43.082 to 72.354 %); format: functional; conditions: route po, time 5.5 months, 4015 h
Mus musculus [12] = test: Antialzheimer activity in 5XFAD mouse assessed as number of This-S positive cells per FOV in somatosensory cortex at 1200 ppm administered as rodent chow starting from 1.5 months to 4 months followed by compound removal and measured after 1 months by immunolabelling based confocal microscopic analysis (reference value: 34 to 79); format: functional; conditions: route po, time 2.5 months, 1825 h
In short: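 For the repopulation paradigm, 5xFAD mice ate 1200 ppm PLX5622 chow from 1.5 to 4 months of age. Inhibitor chow was then withdrawn, and brains were examined one month later. Sections were stained with Thio-S and immunolabeled for IBA1, then analysed by confocal microscopy in cortical regions.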

[13] = biological target: Serine/threonine-protein kinase PLK3 (Homo sapiens, UniProt Q9H4B4); test: Inhibition of PLK3 (unknown origin)
Mus musculus [14] = test: Antialzheimer activity in 5XFAD mouse assessed as number of entries to center zone at 1200 ppm administered as rodent chow for 10 to 24 weeks by Open field test (reference value: 22 to 55); format: functional; conditions: route po, time 10-24 weeks
[15] = Effect on C1qa gene expression in wild type mouse thalamus at 1200 ppm administered as rodent chow starting from 1.5 months and measured after 7 months by RNA-Seq analysis (reference value: 19.070 to 32.518); format: functional; conditions: route po, time 5.5 months, 4015 h
In short: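 WT and 5xFAD mice were treated with 1200 ppm PLX5622 chow or control chow from 1.5 to 7 months of age. Brains were microdissected into cortex, hippocampus and thalamus, and RNA was extracted from tissue powder. Whole-transcriptome RNA-Seq libraries were sequenced, with n = 4 per group per region (48 samples).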

[16] = Effect on Ctsd gene expression in wild type mouse hippocampus at 1200 ppm administered as rodent chow starting from 1.5 months and measured after 7 months by RNA-Seq analysis (reference value: 111.753 to 176.402 RPKM); format: functional; conditions: route po, time 5.5 months, 4015 h
Aurora kinase A = Aurora kinase A (Homo sapiens, UniProt O14965); test: Inhibition of AURKA (unknown origin)
Aurora kinase A, sequence (O14965 whole entry): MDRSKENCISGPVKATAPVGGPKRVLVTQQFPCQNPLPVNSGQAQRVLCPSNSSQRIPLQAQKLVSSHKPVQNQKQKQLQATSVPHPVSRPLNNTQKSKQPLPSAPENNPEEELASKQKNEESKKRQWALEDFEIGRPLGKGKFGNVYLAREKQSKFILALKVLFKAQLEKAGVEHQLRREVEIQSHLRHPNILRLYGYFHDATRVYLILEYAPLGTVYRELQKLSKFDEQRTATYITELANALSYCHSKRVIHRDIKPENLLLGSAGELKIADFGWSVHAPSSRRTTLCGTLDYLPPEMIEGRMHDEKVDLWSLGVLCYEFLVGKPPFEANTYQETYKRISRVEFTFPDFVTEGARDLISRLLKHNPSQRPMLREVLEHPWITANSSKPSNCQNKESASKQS

Ephrin type-A receptor 8 = Ephrin type-A receptor 8 (Homo sapiens, UniProt P29322); test: Inhibition of EPHA8 (unknown origin)
Ephrin type-A receptor 8, sequence (P29322 whole entry): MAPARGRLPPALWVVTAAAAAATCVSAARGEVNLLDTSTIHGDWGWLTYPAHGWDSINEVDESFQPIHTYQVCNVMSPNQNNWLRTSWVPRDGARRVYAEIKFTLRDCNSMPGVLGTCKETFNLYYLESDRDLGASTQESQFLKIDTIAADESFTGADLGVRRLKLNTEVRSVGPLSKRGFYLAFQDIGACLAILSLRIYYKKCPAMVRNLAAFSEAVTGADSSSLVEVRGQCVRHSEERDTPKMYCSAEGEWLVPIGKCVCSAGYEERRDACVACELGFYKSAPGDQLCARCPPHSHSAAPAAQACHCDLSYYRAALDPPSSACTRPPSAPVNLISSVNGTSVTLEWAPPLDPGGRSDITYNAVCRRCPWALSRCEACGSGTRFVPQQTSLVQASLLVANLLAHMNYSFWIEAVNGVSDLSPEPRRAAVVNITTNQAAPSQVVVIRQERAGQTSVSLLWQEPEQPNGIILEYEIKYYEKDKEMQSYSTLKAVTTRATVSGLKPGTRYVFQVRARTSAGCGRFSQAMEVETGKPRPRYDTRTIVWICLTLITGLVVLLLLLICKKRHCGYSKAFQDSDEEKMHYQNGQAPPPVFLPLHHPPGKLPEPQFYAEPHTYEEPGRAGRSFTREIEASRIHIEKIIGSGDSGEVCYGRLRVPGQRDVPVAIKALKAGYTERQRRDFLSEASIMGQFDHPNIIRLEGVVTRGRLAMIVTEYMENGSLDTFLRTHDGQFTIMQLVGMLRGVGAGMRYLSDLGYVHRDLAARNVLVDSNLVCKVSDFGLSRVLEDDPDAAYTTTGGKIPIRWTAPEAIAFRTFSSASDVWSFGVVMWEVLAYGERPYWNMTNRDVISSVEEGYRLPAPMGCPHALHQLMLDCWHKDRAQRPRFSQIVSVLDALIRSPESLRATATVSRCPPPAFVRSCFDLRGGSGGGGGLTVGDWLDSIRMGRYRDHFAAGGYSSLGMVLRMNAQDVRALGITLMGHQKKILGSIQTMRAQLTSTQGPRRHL

[17] = biological target: Proto-oncogene tyrosine-protein kinase receptor Ret (Homo sapiens, UniProt P07949, V804L); test: Inhibition of RET V804L mutant (unknown origin)
[18] = biological target: Ribosomal protein S6 kinase beta-1 (Homo sapiens, UniProt P23443); test: Inhibition of RPS6KB1 (unknown origin)

Fibroblast growth factor receptor 1, sequence (P11362 whole entry): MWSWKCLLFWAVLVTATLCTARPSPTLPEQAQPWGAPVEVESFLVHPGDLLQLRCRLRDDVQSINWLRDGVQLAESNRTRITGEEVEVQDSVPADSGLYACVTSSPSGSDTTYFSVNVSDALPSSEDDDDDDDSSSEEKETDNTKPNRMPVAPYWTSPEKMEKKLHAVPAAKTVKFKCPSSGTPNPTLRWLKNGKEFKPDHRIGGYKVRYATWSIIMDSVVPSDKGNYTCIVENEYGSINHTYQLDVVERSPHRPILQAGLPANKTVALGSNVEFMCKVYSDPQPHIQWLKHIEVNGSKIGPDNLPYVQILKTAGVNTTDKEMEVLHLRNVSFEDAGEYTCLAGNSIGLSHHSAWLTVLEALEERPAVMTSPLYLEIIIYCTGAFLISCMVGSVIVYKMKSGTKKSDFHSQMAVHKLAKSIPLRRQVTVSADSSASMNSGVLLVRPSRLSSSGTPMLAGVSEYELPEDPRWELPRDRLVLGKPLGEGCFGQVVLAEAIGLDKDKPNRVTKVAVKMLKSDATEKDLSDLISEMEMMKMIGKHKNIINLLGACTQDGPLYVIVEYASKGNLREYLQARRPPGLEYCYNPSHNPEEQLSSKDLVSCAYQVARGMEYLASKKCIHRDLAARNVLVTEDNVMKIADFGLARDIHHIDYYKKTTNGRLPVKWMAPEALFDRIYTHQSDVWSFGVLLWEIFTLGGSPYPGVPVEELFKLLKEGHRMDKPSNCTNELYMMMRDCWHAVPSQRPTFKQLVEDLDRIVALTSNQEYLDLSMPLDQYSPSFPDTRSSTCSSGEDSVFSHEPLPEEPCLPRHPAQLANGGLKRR
Serine/threonine-protein kinase Sgk2, sequence (Q9HBY8 whole entry): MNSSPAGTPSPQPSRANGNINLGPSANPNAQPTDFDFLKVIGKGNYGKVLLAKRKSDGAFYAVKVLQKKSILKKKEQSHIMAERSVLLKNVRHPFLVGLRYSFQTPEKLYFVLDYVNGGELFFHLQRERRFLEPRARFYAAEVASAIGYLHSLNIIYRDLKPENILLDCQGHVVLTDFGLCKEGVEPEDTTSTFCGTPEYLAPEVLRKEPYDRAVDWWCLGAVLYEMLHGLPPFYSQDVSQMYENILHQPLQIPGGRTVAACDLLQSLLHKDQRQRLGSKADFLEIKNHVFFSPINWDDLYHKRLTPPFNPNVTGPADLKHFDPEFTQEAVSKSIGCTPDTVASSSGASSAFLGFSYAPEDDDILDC
Protein kinase C delta type, sequence (Q05655 whole entry): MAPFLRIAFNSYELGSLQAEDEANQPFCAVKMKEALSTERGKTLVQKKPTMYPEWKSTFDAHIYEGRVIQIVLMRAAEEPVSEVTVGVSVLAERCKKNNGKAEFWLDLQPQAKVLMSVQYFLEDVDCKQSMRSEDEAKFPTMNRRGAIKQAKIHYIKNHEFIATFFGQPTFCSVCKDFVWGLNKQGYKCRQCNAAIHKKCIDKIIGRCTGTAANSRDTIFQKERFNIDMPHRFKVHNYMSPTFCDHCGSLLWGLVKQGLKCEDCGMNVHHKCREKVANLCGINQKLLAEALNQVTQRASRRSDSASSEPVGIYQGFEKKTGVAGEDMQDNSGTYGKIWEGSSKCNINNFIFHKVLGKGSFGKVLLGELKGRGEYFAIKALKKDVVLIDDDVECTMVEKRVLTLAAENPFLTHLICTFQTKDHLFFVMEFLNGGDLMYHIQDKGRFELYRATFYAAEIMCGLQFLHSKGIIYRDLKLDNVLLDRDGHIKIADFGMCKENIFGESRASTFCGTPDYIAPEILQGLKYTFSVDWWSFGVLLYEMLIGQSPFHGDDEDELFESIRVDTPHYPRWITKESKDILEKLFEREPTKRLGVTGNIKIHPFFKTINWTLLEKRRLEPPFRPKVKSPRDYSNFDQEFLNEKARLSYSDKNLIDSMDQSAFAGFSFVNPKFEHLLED

Structure (SMILES): COc1ncc(F)cc1CNc1ccc(Cc2c[nH]c3ncc(C)cc23)c(F)n1 [PLX-5622]
- IC50 [1]: > 1 µM
- IC50 [2]: > 1 µM
- IC50 [3]: > 1 µM
- Activity [4]: 0.14 RPKM
- Activity [5]: 0 RPKM
- Activity [6]: 3.234 RPKM
- IC50 (AMPK alpha2/beta1/gamma1): > 1 µM
- Activity [7]: 101.141%
- IC50 [8]: > 1 µM
- IC50 [9]: > 1 µM
- Flu intensity [10]: 0.273 a.u.
- Activity [11]: 76.485%
- Activity (Mus musculus [12]): 15
- IC50 [13]: > 1 µM
- Activity (Mus musculus [14]): 7
- Activity [15]: 0 RPKM
- Activity [16]: 89.626 RPKM
- IC50 (Aurora kinase A): > 1 µM
- IC50 (Ephrin type-A receptor 8): > 1 µM
- IC50 [17]: > 1 µM
- IC50 [18]: > 1 µM
